The chains are these.
B1: tRNA (parent)
chain: GUUCCGUUGGCGUAAUGGUAACGCGUCUCCCUCCUAAGGAGAAGACUGCGGGUUCGAGUCCCGUACGGAACG

This sample holds only a part of the variants without activity. Bounds are passed on as bounds.

In the series the parent is B1. In words: yeast fitness relative to wild type (ratio to wild type); higher = fitter; tRNA-Arg(CCU), competitive growth, 37 C, YPD. In a few lines: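 For this measurement, the tRNA-Arg(CCU) gene was varied by chemical synthesis at a 3% per-site mutation rate across 69 sites, and each variant was placed at the native genomic locus in Saccharomyces cerevisiae. The pooled strains went through a 24-hour competition in YPD at 37°C in six parallel replicates, with amplicons from start and end populations read by 100-nucleotide paired-end sequencing. Darwinian fitness relative to wild type followed from the change in each genotype's frequency. Genotypes needed ≥ 100 starting reads, and estimates < 0.5 were set to 0.5.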
With C11G A40G A45G G52A, the yeast fitness came to 0.577.
In the case of C11G A40G, the yeast fitness is 0.567.
The result for C11A U19C A21U A43U G58C C60A C66U reads 0.531; that for C11G C24U A69C, at most 0.5.
The result for C11A U35A A37C A43G reads 0.511; that for C11A G56A, 0.739.
To C11A G56C belongs at most 0.5.
Turning to C11A U28C A42G A43U C46U C62U, the yeast fitness was at most 0.5.
Consider C11A G44A G48A, for which the yeast fitness turned out to be 0.68.
For the variant C11G A15G A21G A37G A57U C60U C62G, the yeast fitness was at most 0.5.
On to C11G A14U A21U A69U, for which the yeast fitness is at most 0.5.
In the case of C11G A40G C61A, the yeast fitness came to 0.605.
The result for C11G C24U A42U A43U C66U reads at most 0.5.
Turning to C11G A14G G17A G48C C62U C66G A70G, the yeast fitness was at most 0.5.
In the case of C11G A15G U54G, the yeast fitness was at most 0.5.
To C11A U16C U32G C49G C55A belongs 0.546; to C11G C22A C31U A42G, 0.659; to C11G A15U C31A G58C A70C, at most 0.5.
To C11A U16A belongs 0.58; to C11G A14G G18C A20U C33U C62U G63A, at most 0.5.
To C11G A14U G17A A36G G41A U53A G58C A70C belongs at most 0.5; to C11A U32A C33U U47A G63A, at most 0.5.
On to C11G A45C U47C C61U A69G, for which the yeast fitness was at most 0.5.
The result for C11G A15G U28G C29U C33G C46G A57C reads at most 0.5; that for C11A U19C C31U U53A, at most 0.5; that for C11G C27U A43C, 0.502.
For the variant C11A U28G C34U, the yeast fitness was at most 0.5.
Take C11G A15U C34A A42C G48A C55U: the yeast fitness was at most 0.5.
The result for C11A U32C G67A reads 0.606; that for C11G A21U U35A, at most 0.5; that for C11G C24G G52C C55G, 0.813.
To C11G C24U C31G C33U A43U belongs at most 0.5; to C11G A15C C34U G48A C55U, 0.759.
In the case of C11A U35A A37U, the yeast fitness was at most 0.5.
The result for C11G A20U G38C G50A reads 0.569.
The result for C11G A20C A42C C49U A57U reads at most 0.5; that for C11A U16G C33U, at most 0.5; that for C11G A20C, 0.615.
For C11G A20U, the yeast fitness turned out to be 0.692.
The result for C11G A43U U47A A65U G67C reads at most 0.5.
As to C11G A14G C27A G38A A65C, the yeast fitness was at most 0.5.
For the variant C11A U47C, the yeast fitness is 0.689.
C11G A36U A37U C55U: the yeast fitness was at most 0.5.
To C11A U32A C33U U47A belongs at most 0.5.
To C11G A20G U53C belongs at most 0.5.
In the case of C11G C22U, the yeast fitness was determined as 0.653.
The result for C11G C22A reads 0.608; that for C11G C22G, 0.675; that for C11G A42C A57U, 0.564.
Turning to C11A U32A C33U G68C, the yeast fitness was at most 0.5.
To C11G A45U G50A G63A U64A belongs 0.668; to C11A U19A C27U A42U A45C C55U A69C, at most 0.5.
To C11A U53G belongs 0.577; to C11G C22G C24U G50C, at most 0.5.
C11G A37C C46G G48A: the yeast fitness was at most 0.5.
To C11A U16G U53G belongs at most 0.5; to C11G A42C G68C, at most 0.5; to C11A G50C C60U A70C, at most 0.5.
The result for C11G A20U G56A C60U reads 0.678; that for C11G A21U C27A C61G, 0.531.
The result for C11G A45G G67A reads 0.539; that for C11G A20U C24A G25C A40G G58C, at most 0.5; that for C11G A14G A37G G44A C60A C62U U64C G68A A69C, at most 0.5.
With C11G C24G A42U, the yeast fitness was at most 0.5.
To C11G A37C belongs 0.606.
The result for C11A G25C A57U reads 0.513; that for C11G C24A U28G G63A, 0.586.
To C11A G25C C46U G50A belongs at most 0.5; to C11G A15G U26A U32A G38A A40C G58A, at most 0.5.
For the variant C11G C27U C33U, the yeast fitness came out at 0.584.
The result for C11A U13A C29A G48A C66U reads at most 0.5; that for C11G A37C C66G G68U, at most 0.5; that for C11G C22A C27G C31U U59A, 0.569.
To C11G A69C A70U belongs 0.684; to C11G A43U, 0.726.
For C11G A43G, the yeast fitness is 0.641.
To C11A U28G C33A A45G A65U belongs at most 0.5.
To C11G A42U C49G G58C A69U belongs at most 0.5; to C11G A21U U26C U53G, 0.696; to C11A G41C, 0.714.
With C11A U13A A20U, the yeast fitness is at most 0.5.
Consider C11G C24U A42G A65G, for which the yeast fitness was at most 0.5.
To C11G A14U C24A C60A belongs at most 0.5; to C11A G58A G68A A69U A70U, at most 0.5.
